# Laboratory results published in ChEMBL document CHEMBL3596194, “Design, synthesis and biological evaluation of bivalent benzoxazolone and benzothiazolone ligands as potential anti-inflammatory/analgesic agents” (Bioorg Med Chem, 2015).
# The source made the active and inactive calls. The rule behind the calls is not given here.
# Tested on: not listed separately
# Assay: Cytotoxicity against pig LLC-PK11 cells up to 25 ug/ml after 48 hrs by neutral red assay relative to control
# Format: cell-based, Sus scrofa
# Settings: llc-pk11, 48 h
# Method in brief: (§1)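 Cells grown in RPMI-1640 with 10% bovine calf serum and amikacin at 37 °C, 5% CO2. Seeded at 25,000 cells/well and grown 24 h, then exposed 48 h to samples diluted in serum-free medium. Viability by Neutral Red; % decrease vs vehicle; IC50 from dose curves. Triplicate runs, mean reported; doxorubicin as positive control.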
row,SMILES,Activity
1,O=c1sc2ccccc2n1CCCCCN1CCN(CCCCCn2c(=O)sc3ccccc32)CC1,Non-toxic
2,O=c1oc2ccccc2n1CCCCCN1CCN(CCCCn2c(=O)oc3ccccc32)CC1,Non-toxic
3,O=c1oc2ccccc2n1CCCCN1CCN(CCCCn2c(=O)oc3ccccc32)CC1,Non-toxic
4,O=c1sc2ccccc2n1CCCCCCN1CCN(CCCCCCn2c(=O)sc3ccccc32)CC1,Non-toxic

# Tested on: Rattus norvegicus
# Assay: Antiinflammatory activity in albino rat assessed as inhibition of carrageenan-induced paw edema at 30 mg/kg, ip administered 1 hr prior to carrageenan challenge measured 1 hr after induction of inflammation relative to control
# Format: functional
# Settings: not given
# Method in brief: (§2)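 Adult albino rats of both sexes, 120–150 g, groups of five, pre-hydrated with 3 ml water orally. Compounds suspended in distilled water with few drops Tween 80, given ip 1 h before subplantar s.c. 1% carrageenan into right hind paw. Paw thickness measured by dial calipers, left paw as control. % inhibition = (1 – Lt/Lc) × 100 versus saline/Tween 80 group.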
row,SMILES,inhibition in vivo at 30 mg/kg
1,O=c1sc2ccccc2n1CCCCCCN1CCN(CCCCCCn2c(=O)sc3ccccc32)CC1,32.2%

# Tested on: SK-MEL
# Assay: Cytotoxicity against human SK-MEL cells up to 25 ug/ml after 48 hrs by neutral red assay relative to control
# Format: cell-based
# Settings: not given
# Method in brief: as §1
row,SMILES,Activity
1,O=c1oc2ccccc2n1CCCCCN1CCN(CCCCn2c(=O)oc3ccccc32)CC1,Non-toxic
2,O=c1oc2ccccc2n1CCCCN1CCN(CCCCn2c(=O)oc3ccccc32)CC1,Non-toxic
3,O=c1sc2ccccc2n1CCCCCCN1CCN(CCCCCCn2c(=O)sc3ccccc32)CC1,Non-toxic

# Tested on: Rattus norvegicus
# Assay: Antiinflammatory activity in albino rat assessed as inhibition of carrageenan-induced paw edema at 30 mg/kg, ip administered 1 hr prior to carrageenan challenge measured 2 hrs after induction of inflammation relative to control
# Format: functional
# Settings: not given
# Method in brief: as §2
row,SMILES,inhibition in vivo at 30 mg/kg
1,O=c1sc2ccccc2n1CCCCCCN1CCN(CCCCCCn2c(=O)sc3ccccc32)CC1,37.5%

# Tested on: Rattus norvegicus
# Assay: Antiinflammatory activity in albino rat assessed as inhibition of carrageenan-induced paw edema at 30 mg/kg, ip administered 1 hr prior to carrageenan challenge measured 3 hrs after induction of inflammation relative to control
# Format: functional
# Settings: not given
# Method in brief: as §2
row,SMILES,inhibition in vivo at 30 mg/kg
1,O=c1sc2ccccc2n1CCCCCCN1CCN(CCCCCCn2c(=O)sc3ccccc32)CC1,39.3%

# Tested on: SW1353
# Assay: Antiinflammatory activity in human SW1353 cells assessed as inhibition of PMA-induced NF-kappaB activity up to 25 ug/ml incubated for 30 mins prior to PMA challenge measured after 8 hrs by luciferase reporter gene assay
# Format: cell-based
# Settings: not given
# Method in brief: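 SW1353 chondrosarcoma cells grown in DMEM/F12 with 10% FBS at 37 °C, 5% CO2. Cells electroporated with an NF-κB luciferase plasmid (50 μg/mL, 160 V, one 70-ms pulse) and plated at 1.25 × 10⁵ cells/well. After 24 h, compound was added 30 min before PMA (70 ng/mL), then 8 h incubation. Luciferase read-out as % inhibition vs vehicle; IC50 from dose curves. Sp-1 served as a counter-screen.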
row,SMILES,inhibition
1,O=c1oc2ccccc2n1CCCCCN1CCN(CCCCn2c(=O)oc3ccccc32)CC1,inactive
2,O=c1oc2ccccc2n1CCCCN1CCN(CCCCn2c(=O)oc3ccccc32)CC1,inactive

# Tested on: Vero
# Assay: Cytotoxicity against African green monkey Vero cells after 48 hrs by neutral red assay relative to control
# Format: cell-based
# Settings: chlorocebus sabaeus
# Method in brief: (§3)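 Cells grown in RPMI-1640 with 10% bovine calf serum and amikacin at 37°C, 5% CO₂. Seeded 25,000 cells/well, grown 24 h, then exposed to compounds diluted in serum-free medium for 48 h. Viability by Neutral Red uptake, % decrease versus vehicle control. IC50 from dose curves, triplicate means. Doxorubicin positive control.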
row,SMILES,IC50
1,O=c1oc2ccccc2n1CCCCCN1CCN(CCCCn2c(=O)oc3ccccc32)CC1,17.6 µM

# Tested on: Mus musculus
# Assay: Antinociceptive activity in ip dosed Swiss mouse assessed as inhibition of acetic acid-induced writhing response administered 15 mins prior to acetic acid challenge measured for 20 mins relative to vehicle-treated control
# Format: functional, organism-based
# Settings: not given
# Method in brief: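 Mice dosed i.p. with compound or vehicle 15 min before testing, or with indomethacin 3 mg/kg i.p. 30 min before. After 15 min habituation in an enclosure, 0.9% acetic acid given i.p. (1 ml/0.1 kg) and writhes counted for 20 min. Non-responders excluded; n = 4-6; mean ± SD.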
row,SMILES,inhibition
1,O=c1sc2ccccc2n1CCCCCCN1CCN(CCCCCCn2c(=O)sc3ccccc32)CC1,Dose-dependent effect

# Tested on: SK-OV-3
# Assay: Cytotoxicity against human SKOV3 cells after 48 hrs by neutral red assay relative to control
# Format: cell-based
# Settings: SK-OV-3, 48 h
# Method in brief: as §3
row,SMILES,IC50
1,O=c1sc2ccccc2n1CCCCCN1CCN(CCCCCn2c(=O)sc3ccccc32)CC1,25 µM
2,O=c1sc2ccccc2n1CCCCCCN1CCN(CCCCCCn2c(=O)sc3ccccc32)CC1,24.3 µM

# Tested on: Vero
# Assay: Cytotoxicity against African green monkey Vero cells up to 25 ug/ml after 48 hrs by neutral red assay relative to control
# Format: cell-based
# Settings: chlorocebus sabaeus
# Method in brief: as §1
row,SMILES,Activity
1,O=c1sc2ccccc2n1CCCCCN1CCN(CCCCCn2c(=O)sc3ccccc32)CC1,Non-toxic
2,O=c1oc2ccccc2n1CCCCN1CCN(CCCCn2c(=O)oc3ccccc32)CC1,Non-toxic
3,O=c1sc2ccccc2n1CCCCCCN1CCN(CCCCCCn2c(=O)sc3ccccc32)CC1,Non-toxic

# Biological target: T1, Nitric oxide synthase, inducible (Mus musculus) (UniProt P29477)
# T1 sequence (whole entry): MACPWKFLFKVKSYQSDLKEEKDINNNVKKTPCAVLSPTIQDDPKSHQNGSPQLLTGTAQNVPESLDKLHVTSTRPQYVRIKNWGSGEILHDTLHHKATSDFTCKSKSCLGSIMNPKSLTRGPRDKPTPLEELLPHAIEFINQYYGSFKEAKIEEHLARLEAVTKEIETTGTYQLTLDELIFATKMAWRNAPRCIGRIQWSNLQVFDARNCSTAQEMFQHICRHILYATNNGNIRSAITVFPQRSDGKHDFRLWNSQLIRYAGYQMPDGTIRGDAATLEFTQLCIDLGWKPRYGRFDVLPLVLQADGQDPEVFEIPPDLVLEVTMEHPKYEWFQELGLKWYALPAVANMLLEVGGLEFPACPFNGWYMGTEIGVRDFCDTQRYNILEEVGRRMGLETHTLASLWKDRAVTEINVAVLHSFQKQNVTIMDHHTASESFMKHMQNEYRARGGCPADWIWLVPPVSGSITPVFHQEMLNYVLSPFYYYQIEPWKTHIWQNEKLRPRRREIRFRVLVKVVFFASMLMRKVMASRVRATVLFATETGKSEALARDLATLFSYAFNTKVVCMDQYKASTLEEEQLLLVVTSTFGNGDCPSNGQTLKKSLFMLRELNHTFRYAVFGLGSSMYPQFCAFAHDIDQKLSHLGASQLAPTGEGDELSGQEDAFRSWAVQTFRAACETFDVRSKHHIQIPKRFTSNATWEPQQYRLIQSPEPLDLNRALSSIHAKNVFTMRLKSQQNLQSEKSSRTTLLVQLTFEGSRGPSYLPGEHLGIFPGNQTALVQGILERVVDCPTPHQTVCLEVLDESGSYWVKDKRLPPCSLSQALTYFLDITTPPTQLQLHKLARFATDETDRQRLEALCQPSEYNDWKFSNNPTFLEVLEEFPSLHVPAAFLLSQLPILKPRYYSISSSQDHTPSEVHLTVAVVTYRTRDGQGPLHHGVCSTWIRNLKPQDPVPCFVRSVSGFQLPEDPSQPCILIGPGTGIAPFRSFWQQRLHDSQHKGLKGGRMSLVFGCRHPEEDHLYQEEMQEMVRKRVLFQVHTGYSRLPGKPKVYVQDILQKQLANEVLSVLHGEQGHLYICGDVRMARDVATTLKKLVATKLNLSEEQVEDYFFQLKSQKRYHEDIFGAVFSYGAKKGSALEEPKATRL
# Assay: Antiinflammatory activity in mouse RAW264.7 cells assessed as inhibition of LPS-induced iNOS activity up to 25 ug/ml incubated for 30 mins prior to LPS challenge measured after 24 hrs by Griess assay
# Format: cell-based
# Settings: not given
# Method in brief: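 RAW264.7 macrophages seeded at 50,000 cells/well and grown 24 h to ≥75% confluency. Compounds in serum-free medium added 30 min before LPS (5 μg/mL), then 24 h incubation. Nitrite in the supernatant measured with Griess reagent.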
row,SMILES,inhibition
1,O=c1oc2ccccc2n1CCCCN1CCN(CCCCn2c(=O)oc3ccccc32)CC1,inactive

# Tested on: BT-549
# Assay: Cytotoxicity against human BT549 cells up to 25 ug/ml after 48 hrs by neutral red assay relative to control
# Format: cell-based
# Settings: bt-549, 48 h
# Method in brief: as §1
row,SMILES,Activity
1,O=c1oc2ccccc2n1CCCCCN1CCN(CCCCn2c(=O)oc3ccccc32)CC1,Non-toxic
2,O=c1oc2ccccc2n1CCCCN1CCN(CCCCn2c(=O)oc3ccccc32)CC1,Non-toxic

# Tested on: Rattus norvegicus
# Assay: Antiinflammatory activity in albino rat assessed as inhibition of carrageenan-induced paw edema at 30 mg/kg, ip administered 1 hr prior to carrageenan challenge measured 4 hrs after induction of inflammation relative to control
# Format: functional
# Settings: not given
# Method in brief: as §2
row,SMILES,inhibition in vivo at 30 mg/kg
1,O=c1sc2ccccc2n1CCCCCCN1CCN(CCCCCCn2c(=O)sc3ccccc32)CC1,36.9%

# Tested on: KB
# Assay: Cytotoxicity against human KB cells after 48 hrs by neutral red assay relative to control
# Format: cell-based
# Settings: not given
# Method in brief: as §3
row,SMILES,IC50
1,O=c1sc2ccccc2n1CCCCCCN1CCN(CCCCCCn2c(=O)sc3ccccc32)CC1,20.8 µM

# Tested on: BT-549
# Assay: Cytotoxicity against human BT549 cells after 48 hrs by neutral red assay relative to control
# Format: cell-based
# Settings: BT-549, 48 h
# Method in brief: as §3
row,SMILES,IC50
1,O=c1sc2ccccc2n1CCCCCN1CCN(CCCCCn2c(=O)sc3ccccc32)CC1,19.3 µM
2,O=c1sc2ccccc2n1CCCCCCN1CCN(CCCCCCn2c(=O)sc3ccccc32)CC1,24.3 µM

# Tested on: not listed separately
# Assay: Antiinflammatory activity in human SW1353 cells assessed as inhibition of PMA-induced NF-kappaB activity incubated for 30 mins prior to PMA challenge measured after 8 hrs by luciferase reporter gene assay
# Format: cell-based
# Settings: not given
# Method in brief: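 SW1353 cells in DMEM/F12 with 10% FBS, electroporated with NF-κB luciferase plasmid (160 V, one 70-ms pulse), plated at 1.25 × 10⁵ cells/well. After 24 h, graded compound concentrations added 30 min before PMA 70 ng/mL, then 8 h incubation. Luciferase read-out, % inhibition versus vehicle, IC50 from dose curves. Sp-1 reporter served as nonspecific control.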
row,SMILES,IC50
1,O=c1sc2ccccc2n1CCCCCCN1CCN(CCCCCCn2c(=O)sc3ccccc32)CC1,0.41 µM

# Tested on: SK-OV-3
# Assay: Cytotoxicity against human SKOV3 cells up to 25 ug/ml after 48 hrs by neutral red assay relative to control
# Format: cell-based
# Settings: sk-ov-3, 48 h
# Method in brief: as §1
row,SMILES,Activity
1,O=c1oc2ccccc2n1CCCCCN1CCN(CCCCn2c(=O)oc3ccccc32)CC1,Non-toxic
2,O=c1oc2ccccc2n1CCCCN1CCN(CCCCn2c(=O)oc3ccccc32)CC1,Non-toxic

# Tested on: SK-MEL
# Assay: Cytotoxicity against human SK-MEL cells after 48 hrs by neutral red assay relative to control
# Format: cell-based
# Settings: not given
# Method in brief: as §3
row,SMILES,IC50
1,O=c1sc2ccccc2n1CCCCCN1CCN(CCCCCn2c(=O)sc3ccccc32)CC1,19.8 µM

# Tested on: KB
# Assay: Cytotoxicity against human KB cells up to 25 ug/ml after 48 hrs by neutral red assay relative to control
# Format: cell-based
# Settings: not given
# Method in brief: as §1
row,SMILES,Activity
1,O=c1sc2ccccc2n1CCCCCN1CCN(CCCCCn2c(=O)sc3ccccc32)CC1,Non-toxic
2,O=c1oc2ccccc2n1CCCCCN1CCN(CCCCn2c(=O)oc3ccccc32)CC1,Non-toxic
3,O=c1oc2ccccc2n1CCCCN1CCN(CCCCn2c(=O)oc3ccccc32)CC1,Non-toxic
